Experimental data taken from ChEMBL document CHEMBL5661979, “Pharmacological inhibition of BMK1 suppresses tumor growth through promyelocytic leukemia protein” (Cancer Cell, 2010).

Legend:
[1] = biological target: Cyclin-dependent kinase 2 (Homo sapiens, UniProt P24941); assay: Inhibition of CDK2 K2 site in human HeLa cells lysate pre incubated for 15 mins followed by ATP acyl phosphate probe addition and measured after 10 mins by LC-MS/MS analysis; format: subcellular
Method in brief: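 KiNativ profiling in HeLa lysate (5 mg/mL total protein). Lysate incubated 15 min with inhibitor at 50, 10, 2, 0.8 or 0 μM. ATP or ADP acylphosphate probe then added (5 μM final) and reacted 10 min. Reaction stopped with urea and analysed by targeted MS, using up to four fragment ions per kinase peptide-probe conjugate. % inhibition taken against untreated lysate. Run in duplicate.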

[2] = biological target: Macrophage-stimulating protein receptor (Homo sapiens, UniProt Q04912); assay: Inhibition of RON in human HeLa cells lysate at 50 uM pre incubated for 15 mins followed by ADP acyl phosphate probe addition and measured after 10 mins by LC-MS/MS analysis relative to control; format: subcellular; conditions: time 25.0 min
Sequence of Macrophage-stimulating protein receptor (Q04912 25-304 limits assumed): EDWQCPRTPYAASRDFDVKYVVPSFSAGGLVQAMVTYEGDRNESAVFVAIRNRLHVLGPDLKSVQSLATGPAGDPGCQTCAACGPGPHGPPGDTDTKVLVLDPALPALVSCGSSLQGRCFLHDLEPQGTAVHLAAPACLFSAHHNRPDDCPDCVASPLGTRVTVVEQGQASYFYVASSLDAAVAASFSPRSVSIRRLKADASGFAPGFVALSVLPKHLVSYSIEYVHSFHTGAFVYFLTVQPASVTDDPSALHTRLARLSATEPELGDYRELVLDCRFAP
Sequence of Macrophage-stimulating protein receptor (Q04912 310-1400 limits assumed): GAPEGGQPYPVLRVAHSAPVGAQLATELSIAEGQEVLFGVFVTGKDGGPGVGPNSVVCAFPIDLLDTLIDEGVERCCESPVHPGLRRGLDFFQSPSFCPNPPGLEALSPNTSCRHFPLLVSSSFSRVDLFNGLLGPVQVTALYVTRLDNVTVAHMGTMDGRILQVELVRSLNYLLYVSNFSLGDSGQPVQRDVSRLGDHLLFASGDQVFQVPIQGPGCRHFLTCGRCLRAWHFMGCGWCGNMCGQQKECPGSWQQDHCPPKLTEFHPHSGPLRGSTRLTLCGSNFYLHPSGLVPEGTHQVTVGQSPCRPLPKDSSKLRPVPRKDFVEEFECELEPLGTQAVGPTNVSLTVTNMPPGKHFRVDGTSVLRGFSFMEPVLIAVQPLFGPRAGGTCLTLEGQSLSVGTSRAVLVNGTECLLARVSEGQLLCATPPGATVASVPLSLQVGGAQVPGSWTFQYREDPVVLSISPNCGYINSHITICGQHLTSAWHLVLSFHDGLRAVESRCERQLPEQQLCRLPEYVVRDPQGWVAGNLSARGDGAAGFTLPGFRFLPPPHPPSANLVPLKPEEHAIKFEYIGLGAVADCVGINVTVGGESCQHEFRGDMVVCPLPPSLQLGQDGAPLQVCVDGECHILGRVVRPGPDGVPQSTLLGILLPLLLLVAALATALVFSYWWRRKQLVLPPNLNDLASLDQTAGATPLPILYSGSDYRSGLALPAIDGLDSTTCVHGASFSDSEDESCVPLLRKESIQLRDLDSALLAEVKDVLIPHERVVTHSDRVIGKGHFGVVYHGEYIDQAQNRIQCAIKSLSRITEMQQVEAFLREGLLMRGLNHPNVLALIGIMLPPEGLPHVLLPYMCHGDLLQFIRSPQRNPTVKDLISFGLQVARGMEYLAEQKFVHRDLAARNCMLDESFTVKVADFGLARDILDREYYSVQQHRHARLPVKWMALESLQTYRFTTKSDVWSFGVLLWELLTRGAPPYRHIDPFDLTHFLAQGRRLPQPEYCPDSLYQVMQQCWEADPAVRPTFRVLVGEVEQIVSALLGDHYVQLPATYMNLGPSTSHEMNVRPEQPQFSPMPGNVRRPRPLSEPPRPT

[3] = biological target: MAP/microtubule affinity-regulating kinase 3 (Homo sapiens, UniProt P27448); assay: Inhibition of MARK3 in human HeLa cells lysate at 50 uM pre incubated for 15 mins followed by ADP acyl phosphate probe addition and measured after 10 mins by LC-MS/MS analysis relative to control; format: subcellular; conditions: time 25.0 min
Sequence of MAP/microtubule affinity-regulating kinase 3 (P27448 whole entry, looked up, the tested form may be a part): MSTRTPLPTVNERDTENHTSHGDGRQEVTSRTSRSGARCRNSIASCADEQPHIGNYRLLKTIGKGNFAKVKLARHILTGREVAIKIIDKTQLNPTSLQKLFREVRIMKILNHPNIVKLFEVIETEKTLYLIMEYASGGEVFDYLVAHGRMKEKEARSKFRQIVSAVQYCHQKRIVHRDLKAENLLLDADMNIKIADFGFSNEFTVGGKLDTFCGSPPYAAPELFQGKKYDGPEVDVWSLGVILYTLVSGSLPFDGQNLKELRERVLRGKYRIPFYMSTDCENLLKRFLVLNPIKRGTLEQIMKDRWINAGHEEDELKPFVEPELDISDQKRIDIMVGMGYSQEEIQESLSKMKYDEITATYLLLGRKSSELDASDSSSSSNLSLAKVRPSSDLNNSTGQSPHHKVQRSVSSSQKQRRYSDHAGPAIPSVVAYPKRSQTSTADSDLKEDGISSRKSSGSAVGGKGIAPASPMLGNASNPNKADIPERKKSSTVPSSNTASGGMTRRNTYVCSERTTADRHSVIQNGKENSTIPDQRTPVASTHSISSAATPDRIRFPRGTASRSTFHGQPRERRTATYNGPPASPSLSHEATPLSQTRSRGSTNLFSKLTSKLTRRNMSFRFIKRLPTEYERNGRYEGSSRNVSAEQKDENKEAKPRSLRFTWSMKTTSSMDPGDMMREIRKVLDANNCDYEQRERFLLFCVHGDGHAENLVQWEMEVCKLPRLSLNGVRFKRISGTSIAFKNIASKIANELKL

[4] = biological target: Ribosomal protein S6 kinase alpha-3 (Homo sapiens, UniProt P51812); assay: Inhibition of RSK2 domain 2 in human HeLa cells lysate at 10 uM pre incubated for 15 mins followed by ADP acyl phosphate probe addition and measured after 10 mins by LC-MS/MS analysis relative to control; format: subcellular; conditions: time 25.0 min
Sequence of Ribosomal protein S6 kinase alpha-3 (P51812 whole entry, the tested form may be a part): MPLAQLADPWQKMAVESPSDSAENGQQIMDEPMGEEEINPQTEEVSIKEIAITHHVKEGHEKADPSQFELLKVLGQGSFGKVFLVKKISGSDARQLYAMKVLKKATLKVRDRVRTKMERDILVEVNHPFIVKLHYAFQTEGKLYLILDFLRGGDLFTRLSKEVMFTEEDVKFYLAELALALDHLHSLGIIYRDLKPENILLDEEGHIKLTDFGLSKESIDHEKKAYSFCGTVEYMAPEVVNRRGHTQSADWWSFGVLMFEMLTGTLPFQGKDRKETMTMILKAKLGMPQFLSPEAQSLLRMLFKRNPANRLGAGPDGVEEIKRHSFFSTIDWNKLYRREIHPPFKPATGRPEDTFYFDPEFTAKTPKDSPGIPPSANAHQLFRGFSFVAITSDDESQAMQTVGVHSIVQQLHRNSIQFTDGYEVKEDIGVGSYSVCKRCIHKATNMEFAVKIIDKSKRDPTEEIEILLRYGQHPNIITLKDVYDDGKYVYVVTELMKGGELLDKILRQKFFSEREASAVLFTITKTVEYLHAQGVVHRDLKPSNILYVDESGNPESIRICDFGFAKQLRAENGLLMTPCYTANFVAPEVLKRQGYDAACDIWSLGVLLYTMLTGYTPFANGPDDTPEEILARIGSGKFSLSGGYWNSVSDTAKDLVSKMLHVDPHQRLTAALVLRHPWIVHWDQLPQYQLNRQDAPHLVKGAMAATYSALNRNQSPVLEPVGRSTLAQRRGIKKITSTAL

[5] = biological target: T1, Serine/threonine-protein kinase ULK3 (Homo sapiens) (UniProt Q6PHR2); assay: Inhibition of ULK3 in human HeLa cells lysate at 10 uM pre incubated for 15 mins followed by ADP acyl phosphate probe addition and measured after 10 mins by LC-MS/MS analysis relative to control; format: subcellular; conditions: time 25.0 min
T1 sequence (whole entry): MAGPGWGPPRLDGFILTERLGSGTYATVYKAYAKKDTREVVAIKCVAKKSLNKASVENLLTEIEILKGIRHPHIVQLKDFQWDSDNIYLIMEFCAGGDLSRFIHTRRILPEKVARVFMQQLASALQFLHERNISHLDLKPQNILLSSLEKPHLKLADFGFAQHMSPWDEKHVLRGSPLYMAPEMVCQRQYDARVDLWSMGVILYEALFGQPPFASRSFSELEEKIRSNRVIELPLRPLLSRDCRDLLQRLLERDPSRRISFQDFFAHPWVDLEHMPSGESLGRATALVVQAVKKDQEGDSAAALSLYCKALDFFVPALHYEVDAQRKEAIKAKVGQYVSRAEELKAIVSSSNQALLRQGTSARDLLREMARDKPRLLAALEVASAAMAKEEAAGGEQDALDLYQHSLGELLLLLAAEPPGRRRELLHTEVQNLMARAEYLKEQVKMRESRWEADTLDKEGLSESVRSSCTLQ

[6] = biological target: Serine/threonine-protein kinase PLK1 (Homo sapiens, UniProt P53350); assay: Inhibition of PLK1 in human HeLa cells lysate at 10 uM pre incubated for 15 mins followed by ADP acyl phosphate probe addition and measured after 10 mins by LC-MS/MS analysis relative to control; format: subcellular; conditions: time 25.0 min
[7] = biological target: Phosphatidylinositol 4-kinase beta (Homo sapiens, UniProt Q9UBF8); assay: Inhibition of PIK4CB in human HeLa cells lysate at 50 uM pre incubated for 15 mins followed by ATP acyl phosphate probe addition and measured after 10 mins by LC-MS/MS analysis relative to control; format: subcellular; conditions: time 25.0 min
Sequence of Phosphatidylinositol 4-kinase beta (Q9UBF8 2-816 limits assumed): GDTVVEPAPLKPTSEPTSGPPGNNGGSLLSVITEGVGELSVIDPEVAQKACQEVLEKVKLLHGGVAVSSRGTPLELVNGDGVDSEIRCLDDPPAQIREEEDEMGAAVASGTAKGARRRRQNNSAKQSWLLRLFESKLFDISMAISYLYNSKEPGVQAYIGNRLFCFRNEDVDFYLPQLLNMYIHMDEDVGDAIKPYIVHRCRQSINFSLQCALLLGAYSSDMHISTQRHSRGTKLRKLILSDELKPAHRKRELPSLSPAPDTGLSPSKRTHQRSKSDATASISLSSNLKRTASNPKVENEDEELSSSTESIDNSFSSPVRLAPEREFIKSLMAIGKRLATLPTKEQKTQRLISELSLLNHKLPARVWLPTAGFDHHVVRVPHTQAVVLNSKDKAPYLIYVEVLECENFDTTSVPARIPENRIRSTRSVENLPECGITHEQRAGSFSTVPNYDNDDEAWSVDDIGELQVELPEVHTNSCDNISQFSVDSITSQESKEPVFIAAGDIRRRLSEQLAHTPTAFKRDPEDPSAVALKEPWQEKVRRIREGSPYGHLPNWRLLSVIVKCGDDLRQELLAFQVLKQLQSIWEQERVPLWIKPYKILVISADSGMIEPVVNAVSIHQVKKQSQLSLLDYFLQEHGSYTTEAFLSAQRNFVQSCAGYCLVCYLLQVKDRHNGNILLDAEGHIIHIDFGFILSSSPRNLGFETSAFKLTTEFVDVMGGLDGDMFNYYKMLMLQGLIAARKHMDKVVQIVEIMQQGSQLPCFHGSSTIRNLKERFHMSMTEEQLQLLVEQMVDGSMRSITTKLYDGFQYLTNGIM

[8] = biological target: T2, Serine/threonine-protein kinase A-Raf (Homo sapiens) (UniProt P10398); assay: Inhibition of ARAF in human HeLa cells lysate at 2 uM pre incubated for 15 mins followed by ATP acyl phosphate probe addition and measured after 10 mins by LC-MS/MS analysis relative to control; format: subcellular; conditions: time 25.0 min
T2 sequence (whole entry): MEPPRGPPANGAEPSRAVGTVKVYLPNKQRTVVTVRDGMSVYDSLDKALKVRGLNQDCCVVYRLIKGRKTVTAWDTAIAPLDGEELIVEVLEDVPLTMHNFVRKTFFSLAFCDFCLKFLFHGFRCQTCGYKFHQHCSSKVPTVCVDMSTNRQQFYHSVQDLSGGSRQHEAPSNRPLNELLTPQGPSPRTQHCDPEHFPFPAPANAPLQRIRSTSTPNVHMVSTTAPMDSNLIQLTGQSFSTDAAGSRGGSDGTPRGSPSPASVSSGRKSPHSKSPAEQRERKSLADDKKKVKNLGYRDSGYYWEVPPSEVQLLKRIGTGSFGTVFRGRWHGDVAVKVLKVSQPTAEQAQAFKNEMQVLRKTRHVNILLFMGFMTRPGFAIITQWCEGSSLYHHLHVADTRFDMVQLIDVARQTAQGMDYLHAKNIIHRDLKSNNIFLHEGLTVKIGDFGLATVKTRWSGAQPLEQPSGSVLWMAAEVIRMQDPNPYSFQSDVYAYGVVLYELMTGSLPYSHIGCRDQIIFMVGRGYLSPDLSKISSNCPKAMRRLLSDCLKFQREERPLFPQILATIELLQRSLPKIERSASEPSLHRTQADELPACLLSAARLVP
Method in brief: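 KiNativ-type profiling in HeLa lysate (5 mg/mL total protein). Lysate preincubated 15 min with inhibitor at 50, 10, 2, 0.8 or 0 μM, then ATP or ADP acylphosphate probe added (5 μM final) for 10 min. Reaction stopped with urea and analysed by targeted MS, using up to four fragment ions per kinase peptide-probe conjugate. % inhibition calculated against untreated lysate. Duplicate reactions.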

[9] = biological target: Serine/threonine-protein kinase PLK4 (Homo sapiens, UniProt O00444); assay: Binding affinity to PLK4 (unknown origin) assessed as dissociation constant by ATP-competition binding assay
Sequence of Serine/threonine-protein kinase PLK4 (O00444 whole entry): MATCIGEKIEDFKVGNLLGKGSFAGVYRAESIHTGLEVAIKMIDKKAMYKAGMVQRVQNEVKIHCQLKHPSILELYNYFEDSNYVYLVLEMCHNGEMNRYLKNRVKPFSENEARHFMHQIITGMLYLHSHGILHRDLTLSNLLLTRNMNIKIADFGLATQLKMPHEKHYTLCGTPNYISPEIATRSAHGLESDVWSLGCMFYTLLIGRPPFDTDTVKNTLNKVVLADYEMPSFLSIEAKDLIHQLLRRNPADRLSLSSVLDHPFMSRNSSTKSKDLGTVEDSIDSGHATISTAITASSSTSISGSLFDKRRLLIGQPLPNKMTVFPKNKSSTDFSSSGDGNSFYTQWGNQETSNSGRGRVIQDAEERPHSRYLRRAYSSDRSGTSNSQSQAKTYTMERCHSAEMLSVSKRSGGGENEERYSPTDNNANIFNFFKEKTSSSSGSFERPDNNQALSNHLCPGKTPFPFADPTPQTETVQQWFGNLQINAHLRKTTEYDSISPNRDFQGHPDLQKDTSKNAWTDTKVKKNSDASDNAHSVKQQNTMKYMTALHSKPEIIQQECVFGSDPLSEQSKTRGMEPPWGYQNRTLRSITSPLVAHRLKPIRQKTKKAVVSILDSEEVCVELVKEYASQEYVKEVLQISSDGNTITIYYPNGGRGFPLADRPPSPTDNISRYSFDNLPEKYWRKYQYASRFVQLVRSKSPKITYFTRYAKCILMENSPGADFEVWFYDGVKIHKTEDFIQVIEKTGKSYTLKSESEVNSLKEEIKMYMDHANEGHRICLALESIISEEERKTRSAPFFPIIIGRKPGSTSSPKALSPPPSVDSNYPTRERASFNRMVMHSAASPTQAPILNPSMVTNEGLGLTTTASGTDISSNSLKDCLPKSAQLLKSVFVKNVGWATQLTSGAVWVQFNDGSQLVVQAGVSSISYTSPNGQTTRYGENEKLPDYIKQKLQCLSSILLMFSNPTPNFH

[10] = Toxicity in C57Bl/6 mouse assessed as body weight at 50 mg/kg, ip for 14 days (reference value: 0.2 to 0.208 kg); format: organism-based; conditions: in vivo, 336 h, time 14 day

With `CCOc1cc(N2CCC(O)CC2)ccc1Nc1ncc2c(n1)N(C)c1ccccc1C(=O)N2C` as the compound, how does the IC50 [1] read?
The IC50 was over 50000 nM.

And the inhibition [2]?
Its inhibition is 24%.

What about the inhibition [3] of the same compound?
The inhibition was -3.3%.

What about the inhibition [4] of the same compound?
The inhibition was -5.7%.

What about the inhibition [5] of the same compound?
The inhibition was 1.2%.

What about the inhibition [6] of the same compound?
The inhibition was -0.6%.

And the inhibition [7]?
The inhibition was 52.2%.

And the inhibition [8]?
Its inhibition is 3.3%.

What about the Kd [9] of the same compound?
The Kd was 600 nM.

What about the Activity [10] of the same compound?
Its Activity is 0.02 kg.
